Values joined by “and” are separate entries in the source; they are usually repeats but may differ in a detail not shown here. Equal values may be shown once. Blank lines part the entries; values can stand above or below the compound they belong to.
Assays:
[1] = system: M-NFS-60 cells; assay: M-NFS-60 cell proliferation assay; assay type: cell-based, mouse; details: 1,000 ng/mL versus 10 ng/mL CSF1
[2] = Plasma protein binding, human plasma; assay type: in vitro ADME
[3] = system: TGCT patients; details: across all trials of pexidartinib in TGCT; cited from earlier work
[4] = system: human osteoclast precursors; assay: Osteoclast differentiation assay; assay type: cell-based; details: 240 h, read-out: IC50, osteoclast differentiation
In short: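 Human osteoclast precursors thawed into complete medium with 66 ng/mL RANKL and 33 ng/mL human CSF1. Plated at 2,500 cells/well onto serially diluted test compound in triplicate (0.1% DMSO final). Cultured 10 days at 37°C. Differentiation read as tartrate-resistant acid phosphatase activity in supernatant, absorbance at 550 nm.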

[5] = system: CSF1R signaling (phospho-ERK) in monocytes in human whole blood; assay: Whole blood phospho-ERK flow cytometry assay; assay type: cell-based; details: Monocyte, read-out: adjusted free IC50
In short: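 Whole blood from a healthy donor (K2EDTA) incubated with test compound in 100 µL aliquots for 4 h at 37°C, then stimulated with CSF1 10 ng/mL for 5 min. RBCs lysed and cells fixed, permeabilized on ice, and stained with anti-CD14-PE and anti-phospho-ERK1/2. Median phospho-ERK fluorescence measured in CD14⁺ cells, from 50,000 events in the WBC gate.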

[6] = Plasma protein binding, mouse plasma; assay type: in vitro ADME
[7] = system: CSF1-stimulated cFOS expression in mouse spleens; assay: Mouse PK/PD model, six daily oral doses; assay type: in vivo
[8] = Mouse pharmacokinetics after a single oral dose; assay type: in vivo, DBA/1 mice; details: 3.75 mg/kg single oral dose
[9] = Mouse pharmacokinetics at steady state; assay type: in vivo, DBA/1 mice; details: female, DBA/1, mouse, plasma, po, 3 mg/kg
[10] = system: PC3 prostate cancer peritibial implant xenograft; assay: PC3 peritibial implant bone invasion xenograft model; assay type: in vivo, nude mice; details: 10 mg/kg once or twice daily, oral
In short: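 Male athymic nude mice acclimated 7 days, then implanted with 1×10^6 PC3 cells in serum-free MEM between tibia and fibula of the right leg. Randomized by body weight. Oral dosing began 6 h post-implant, days 1–32: 0.4% HPMC vehicle or test compound 10 mg/kg once or twice daily, n = 20 per group. Tumor burden = (length × width²)/2 from calipers, measured 2–3 times weekly.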

[11] = system: MC38 colorectal cancer; assay: MC38 syngeneic colorectal cancer model; assay type: in vivo, C57BL/6 mice
In short: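 Female C57BL/6 mice implanted s.c. in the lower right flank with 1×10^6 MC38 cells in PBS. Randomized at mean tumor 104 mm³ and dosed days 12–39: test compound 10 mg/kg oral daily (0.4% HPMC vehicle) plus isotype or anti-PD1 10 mg/kg i.p. twice weekly, n = 15. Five per group taken day 32, 2 h post-dose; fresh tumors analysed by flow cytometry (macrophages CD45/CD11b/F4/80).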

[12] = system: CD68+ macrophages; assay: CD68+ macrophages in rat tissues; assay type: in vivo, Sprague-Dawley rats; details: 15 mg/kg/day orally, 14 days
In short: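 Male Sprague-Dawley rats dosed orally for 14 days with 0.4% HPMC vehicle or test compound 15 mg/kg daily (5 per group). FFPE organ tissues stained for CD68 with DAPI counterstain. Five nonoverlapping fields imaged at 20× per tissue. Total cell counts and CD68⁺ cell density (cells/mm²) determined.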

[13] = Crossover pharmacokinetic study in rats; assay type: in vivo, Sprague-Dawley rats
In short: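 Crossover design in 3 fasted male Sprague-Dawley rats. Single IV dose of 1 mg/kg in 20% Captisol / 25 mmol/L pH 2 phosphate buffer, or oral 10 mg/kg in 0.4% HPMC. Plasma sampled at 0, 0.083 (IV only), 0.25, 0.5, 1, 2, 4, 6, 8, 12 and 24 h and analysed by LC/MS.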

[14] = Crossover pharmacokinetic study in dogs; assay type: in vivo, Beagle dogs
In short: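 Crossover design in 3 fasted male Beagle dogs. Single IV dose of 1 mg/kg in 20% Captisol / 25 mmol/L pH 2 phosphate buffer, or oral 3, 10 or 30 mg/kg in 0.4% HPMC. Plasma sampled at 0, 0.083 (IV only), 0.25, 0.5, 1, 2, 4, 6, 8, 12 and 24 h. Quantified by LC/MS.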

[15] = system: cytochrome P450 (CYP) isoforms (all isoforms studied); assay: Cytochrome P450 inhibition, all isoforms studied; assay type: in vitro ADME
[16] = system: cytochrome P450 (CYP) isoforms; assay: Cytochrome P450 inhibition, all isoforms studied; assay type: in vitro ADME
[17] = target: MDR1 drug transporter (Homo sapiens, UniProt P08183); assay: MDR1 transporter inhibition; assay type: in vitro ADME
Chain of MDR1 drug transporter (P08183 whole entry): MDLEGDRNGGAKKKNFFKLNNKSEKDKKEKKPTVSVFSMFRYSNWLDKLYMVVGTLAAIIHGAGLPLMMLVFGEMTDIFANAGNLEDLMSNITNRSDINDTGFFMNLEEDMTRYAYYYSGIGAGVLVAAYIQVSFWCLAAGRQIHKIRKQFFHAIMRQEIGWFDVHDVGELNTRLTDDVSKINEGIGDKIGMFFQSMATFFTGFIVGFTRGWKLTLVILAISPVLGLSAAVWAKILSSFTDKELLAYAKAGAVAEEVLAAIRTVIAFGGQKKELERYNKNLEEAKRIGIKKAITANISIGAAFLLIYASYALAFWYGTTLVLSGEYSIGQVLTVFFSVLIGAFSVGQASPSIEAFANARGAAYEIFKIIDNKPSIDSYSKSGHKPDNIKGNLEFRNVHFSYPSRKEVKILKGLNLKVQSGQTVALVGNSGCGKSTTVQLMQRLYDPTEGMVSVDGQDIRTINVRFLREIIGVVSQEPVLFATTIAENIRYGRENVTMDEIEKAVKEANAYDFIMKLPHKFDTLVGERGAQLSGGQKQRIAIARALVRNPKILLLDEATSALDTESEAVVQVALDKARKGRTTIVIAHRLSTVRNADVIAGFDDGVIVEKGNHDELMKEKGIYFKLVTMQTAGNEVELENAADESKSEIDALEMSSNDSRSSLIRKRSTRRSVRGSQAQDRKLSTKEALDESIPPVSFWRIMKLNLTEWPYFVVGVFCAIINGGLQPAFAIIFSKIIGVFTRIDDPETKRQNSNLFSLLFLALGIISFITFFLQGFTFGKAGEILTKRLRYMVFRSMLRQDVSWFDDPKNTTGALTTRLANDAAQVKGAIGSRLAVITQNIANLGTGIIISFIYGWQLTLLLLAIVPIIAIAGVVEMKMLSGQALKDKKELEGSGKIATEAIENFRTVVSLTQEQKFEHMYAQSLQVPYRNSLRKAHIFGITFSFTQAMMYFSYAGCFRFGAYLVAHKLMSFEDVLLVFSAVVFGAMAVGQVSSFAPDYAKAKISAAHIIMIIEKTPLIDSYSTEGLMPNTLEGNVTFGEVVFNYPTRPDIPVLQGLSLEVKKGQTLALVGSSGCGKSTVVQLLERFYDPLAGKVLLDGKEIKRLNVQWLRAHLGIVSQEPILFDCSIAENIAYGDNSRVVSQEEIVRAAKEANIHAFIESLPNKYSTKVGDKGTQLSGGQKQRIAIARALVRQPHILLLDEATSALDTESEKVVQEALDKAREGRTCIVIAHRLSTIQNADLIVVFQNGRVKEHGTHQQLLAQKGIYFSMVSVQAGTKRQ

[18] = target: hERG channel (Homo sapiens, UniProt Q12809); assay: Predictor hERG fluorescence polarization binding assay
Chain of hERG channel (Q12809 whole entry): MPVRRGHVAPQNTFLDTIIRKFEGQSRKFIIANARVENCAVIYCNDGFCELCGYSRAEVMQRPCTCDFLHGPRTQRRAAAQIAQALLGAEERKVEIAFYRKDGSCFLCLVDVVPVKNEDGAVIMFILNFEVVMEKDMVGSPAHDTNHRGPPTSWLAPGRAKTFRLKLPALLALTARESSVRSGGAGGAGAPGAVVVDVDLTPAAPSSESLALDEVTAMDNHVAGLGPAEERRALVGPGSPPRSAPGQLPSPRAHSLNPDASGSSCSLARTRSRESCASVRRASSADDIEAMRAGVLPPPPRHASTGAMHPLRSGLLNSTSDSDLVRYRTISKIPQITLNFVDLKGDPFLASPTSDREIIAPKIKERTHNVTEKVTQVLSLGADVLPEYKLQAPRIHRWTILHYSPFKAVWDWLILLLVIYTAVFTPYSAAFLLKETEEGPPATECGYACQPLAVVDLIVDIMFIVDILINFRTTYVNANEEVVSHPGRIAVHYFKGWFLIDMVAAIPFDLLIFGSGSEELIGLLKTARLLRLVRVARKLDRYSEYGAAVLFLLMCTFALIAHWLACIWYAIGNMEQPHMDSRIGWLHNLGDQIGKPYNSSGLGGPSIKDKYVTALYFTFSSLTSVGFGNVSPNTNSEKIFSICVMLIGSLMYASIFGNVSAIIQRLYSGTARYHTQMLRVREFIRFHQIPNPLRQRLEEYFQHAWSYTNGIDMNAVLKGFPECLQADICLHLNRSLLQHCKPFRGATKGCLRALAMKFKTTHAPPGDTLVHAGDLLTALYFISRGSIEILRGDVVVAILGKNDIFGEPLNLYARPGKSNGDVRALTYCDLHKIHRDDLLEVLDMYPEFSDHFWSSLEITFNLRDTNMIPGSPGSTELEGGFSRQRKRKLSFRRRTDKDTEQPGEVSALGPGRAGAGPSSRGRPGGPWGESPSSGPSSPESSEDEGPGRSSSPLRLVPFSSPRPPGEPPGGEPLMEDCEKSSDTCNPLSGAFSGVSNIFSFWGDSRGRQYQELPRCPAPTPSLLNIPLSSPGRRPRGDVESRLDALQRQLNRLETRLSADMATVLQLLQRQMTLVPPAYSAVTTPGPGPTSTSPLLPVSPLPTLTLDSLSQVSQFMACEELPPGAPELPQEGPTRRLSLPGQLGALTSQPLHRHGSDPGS

[19] = system: tenosynovial giant cell tumor (TGCT); assay: Phase I/II study DCC-3014-01-001; assay type: in vivo, human
[20] = male, Sprague-Dawley, rat, plasma, intravenous, 1 mg/kg
[21] = male, beagle, dog, plasma, intravenous, 1 mg/kg
[22] = 3 TGCT patients, cycle 2 day 1, trough and 4 hours after dose

- plasma protein binding ([2]; method and source not stated): > 99 % bound
SMILES: FC(F)(F)c1ccc(CNc2ccc(Cc3c[nH]c4ncc(Cl)cc34)cn2)cn1 [Pexidartinib, pexidartinib]
- loss of potency at high CSF1 ligand concentration [1]: 3.8 fold
- serious hepatic adverse events assessed as probably drug-related [3]: five

- IC50 [4]: 0.0093 µM
- IC50 [5]: ~0.014 µM
- bound to proteins in plasma ([2]; human plasma, in vitro ultracentrifugation assay): approximately 96.5%
- bound in plasma [6]: approximately 97.2%
- EC50 ([7]; Mus musculus, po, read-out: free EC50): 0.012 µg/mL and 28 nM
- AUC0–24 [8]: 28,987 ng*hour/mL
- AUC(0-t) [9]: 49300 ng·h/mL
- Vd [13, 20]: 0.69 L/kg
- clearance [13, 20]: 0.5 mL/min/kg
- half-life [13, 20]: 14.2 h
- oral bioavailability ([13]; rats, 10 mg/kg oral versus 1 mg/kg IV): 76 % F
- oral bioavailability ([14]; dogs, simple vehicle): ~ 30 % F
- Vd [14, 21]: 1.33 L/kg
- clearance [14, 21]: 2.5 mL/min/kg
- half-life [14, 21]: 6.8 h
- IC50 [15]: > 75 µM
- IC50 [17]: 4.35 µM
- average plasma concentration [19, 22]: approximately 500 ng/mL
- average plasma concentration (total drug) [19, 22]: ~ 1,200 nmol/L
SMILES: Cc1nc(-c2cnc(NC(C)C)n(C)c2=O)ccc1Oc1ccnc(-c2cnn(C)c2)c1 [Vimseltinib, vimseltinib]
- inhibition of cFOS expression ([7]; 3 mg/kg, six daily doses, at 24 and 48 hours): approximately 50%
- inhibition of cFOS expression ([7]; 3 mg/kg, six daily doses, for 12 hours): ≥ 90%
- EC80 ([7]; all animals in the steady-state study): 1,700 ng/mL
- inhibition of cFOS expression ([7]; six daily oral doses of 1, 3, and 10 mg/kg): significantly inhibited cFOS expression
- primary tumor growth [10]: not affected
- bone degradation (CT score 0–4) ([10]; to day 32, n = 20/cohort): statistically significant protection from bone degradation
- reduction of TAMs in the primary tumor ([11]; after 3 weeks of dosing, flow cytometry): > 6 fold
- tumor growth inhibition (%TGI) ([11]; day 32, vimseltinib 10 mg/kg orally every day, anti-PD1 10 mg/kg i.p. twice a week): 52%
- decrease in liver CD68+ macrophages ([12]; P < 0.0001): 68%
- decrease in colon CD68+ macrophages ([12]; P = 0.17): 47%
- time-dependent or metabolism-dependent inhibition of any CYP isoform [16]: no time-dependent or metabolism-dependent inhibition of any CYP isoform
- EC50 [18]: > 25 µM
- EC20, hERG binding ([18]; in vitro binding assay): 19.4 µM
- plasma CSF1 and IL34 levels ([19]; 3 patients with TGCT, cycle 2 day 1, 30 mg once a day for 5 days then 30 mg twice weekly): increases in CSF1 and IL34 levels
- change in tumor size (RECIST v1.1, MRI) ([19]; patient 2, right hip TGCT, after two cycles): −25%

From PMC9398179 (Molecular Cancer Therapeutics, 2021)
